Values after ≈ are worked out from the molar mass of the structure shown.
Key:
[1] = test system: Mycobacterium tuberculosis; experiment: Antimycobacterial activity against Mycobacterium tuberculosis 331/88 after 14 days by micromethod; type: functional; details: 331/88, 336 h
Summary of the method: (§1)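 Inocula: M. tuberculosis My 331/88 at 10^-3 dilution, M. avium My 330/88 at 10^-5, M. kansasii My 235/80 and clinical isolate 6509/96 at 10^-4. Compounds added in DMSO at 1000 down to 0.5 (twofold series). Read at 14 and 21 days, plus 7 days for M. kansasii. MIC taken as lowest concentration inhibiting growth.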

[2] = test system: Mycobacterium tuberculosis; experiment: Antimycobacterial activity against Mycobacterium tuberculosis 331/88 after 21 days by micromethod; type: functional; details: 331/88, 504 h; summary of the method: as §1
Mycobacterium avium [3] = experiment: Antimycobacterial activity against isoniazid resistance Mycobacterium avium 330/88 after 14 days by micromethod; type: functional; details: 330/88, 336 h; summary of the method: as §1
Mycobacterium avium [4] = experiment: Antimycobacterial activity against isoniazid resistance Mycobacterium avium 330/88 after 21 days by micromethod; type: functional; details: 330/88, 504 h; summary of the method: as §1
Mycobacterium kansasii [5] = experiment: Antimycobacterial activity against Mycobacterium kansasii 6509/96 clinical isolate after 7 days by micromethod; type: functional; details: 6509/96, 168 h; summary of the method: as §1
Mycobacterium kansasii [6] = experiment: Antimycobacterial activity against isoniazid resistance Mycobacterium kansasii 225/80 after 7 days by micromethod; type: functional; details: 225/80, 168 h
Mycobacterium kansasii [7] = experiment: Antimycobacterial activity against isoniazid resistance Mycobacterium kansasii 225/80 after 14 days by micromethod; type: functional; details: 225/80, 336 h
Mycobacterium kansasii [8] = experiment: Antimycobacterial activity against isoniazid resistance Mycobacterium kansasii 225/80 after 21 days by micromethod; type: functional; details: 225/80, 504 h
Mycobacterium kansasii [9] = experiment: Antimycobacterial activity against Mycobacterium kansasii 6509/96 clinical isolate after 14 days by micromethod; type: functional; details: 6509/96, 336 h; summary of the method: as §1
Mycobacterium kansasii [10] = experiment: Antimycobacterial activity against Mycobacterium kansasii 6509/96 clinical isolate after 21 days by micromethod; type: functional; details: 6509/96, 504 h; summary of the method: as §1
[11] = biological target: T1, Isocitrate lyase (Mycobacterium tuberculosis) (UniProt P9WKK7); experiment: Inhibition of Mycobacterium tuberculosis H37Rv isocitrate lyase expressed in Escherichia coli HB101 at 10 umol/L
T1 sequence (whole entry): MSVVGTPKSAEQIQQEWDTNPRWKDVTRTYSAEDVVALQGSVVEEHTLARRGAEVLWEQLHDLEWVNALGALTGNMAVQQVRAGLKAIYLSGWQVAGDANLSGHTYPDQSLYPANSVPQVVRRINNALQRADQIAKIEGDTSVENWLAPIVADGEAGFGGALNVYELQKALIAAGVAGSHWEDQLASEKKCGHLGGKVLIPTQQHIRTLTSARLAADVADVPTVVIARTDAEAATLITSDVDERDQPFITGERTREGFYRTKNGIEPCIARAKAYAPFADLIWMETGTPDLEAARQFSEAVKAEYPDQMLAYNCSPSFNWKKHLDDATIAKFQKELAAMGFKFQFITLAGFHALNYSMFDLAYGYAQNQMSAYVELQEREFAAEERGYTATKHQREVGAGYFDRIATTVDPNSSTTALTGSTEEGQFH
Summary of the method: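 Isocitrate lyase assayed per Dixon–Kornberg in 96-well format. Buffer: 50 mmol/L KH2PO4, 4 mmol/L MgCl2, 4 mmol/L phenylhydrazine, 12 mmol/L cysteine, pH 7.0. Glyoxylate phenylhydrazone read at 324 nm. Compounds added in DMSO, with DMSO-alone inhibition subtracted.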

HepG2 = experiment: Cytotoxicity against human HepG2 cells after 24 hrs by CellTiter-96 cell viability assay; type: functional, cell-based; details: HepG2, 24 h
Summary of the method: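 Hep G2 human hepatic cells (passage 12), 10,000 per well, grown 24 h at 37 °C, 5% CO2 in MEM with 1% glutamine, 10% FBS and 1% nonessential amino acids. Compounds in DMSO at eight increasing concentrations, quadruplicate, 24 h at 37 °C. Kit reagent added, 1.5 h at 37 °C, absorbance 490 nm. IC50 is the concentration reducing viability to 50% of control.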

[12] = Selectivity index, ratio of IC50 for human HepG2 cells to MIC for Mycobacterium tuberculosis 331/88 after 14 days; type: functional
Summary of the method: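 Cytotoxicity in Hep G2 cells (passage 12), 10,000 cells/well, in MEM with 10% FBS, 1% glutamine and 1% nonessential amino acids. Cells preincubated 24 h, 37 °C, 5% CO2. Compounds in DMSO at eight concentrations in quadruplicate, 24 h. MTS-type reagent added for 1.5 h, A490 read, IC50 taken at 50% viability. SI = this IC50 over the 14-day M. tuberculosis MIC.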

SMILES | MIC [1] [µM] | MIC [2] [µM] | MIC (Mycobacterium avium [3]) [µM] | MIC (Mycobacterium avium [4]) [µM] | MIC (Mycobacterium kansasii [5]) [µM] | MIC (Mycobacterium kansasii [6]) [µM] | MIC (Mycobacterium kansasii [7]) [µM] | MIC (Mycobacterium kansasii [8]) [µM] | MIC (Mycobacterium kansasii [9]) [µM] | MIC (Mycobacterium kansasii [10]) [µM] | inhibition [11] [%] | IC50 (HepG2) [µM] | Selectivity Index [12]
COc1ccc(Cl)cc1C(=O)Nc1ccc(Cl)cc1O | 4 (≈ 1.25 µg/mL) | 4 (≈ 1.25 µg/mL) | 62.5 (≈ 19.5 µg/mL) | 250 (≈ 78 µg/mL) | 8 (≈ 2.5 µg/mL) | 16 (≈ 4.99 µg/mL) | 32 (≈ 9.99 µg/mL) | 62.5 (≈ 19.5 µg/mL) | 16 (≈ 4.99 µg/mL) | 16 (≈ 4.99 µg/mL) | 10 | 51.3 | 12.83
COc1ccc(Cl)cc1C(=S)Nc1cc(C(F)(F)F)ccc1O | 32 (≈ 11.6 µg/mL) | 32 (≈ 11.6 µg/mL) | 62.5 (≈ 22.6 µg/mL) | 62.5 (≈ 22.6 µg/mL) | 16 (≈ 5.79 µg/mL) | 32 (≈ 11.6 µg/mL) | 62.5 (≈ 22.6 µg/mL) | 62.5 (≈ 22.6 µg/mL) | 32 (≈ 11.6 µg/mL) | 32 (≈ 11.6 µg/mL) | 8 | 5.86 | 0.18
COc1cc(Cl)ccc1C(=O)Nc1cc(Cl)ccc1O | 125 (≈ 39 µg/mL) | 125 (≈ 39 µg/mL) | 125 (≈ 39 µg/mL) | 125 (≈ 39 µg/mL) | 16 (≈ 4.99 µg/mL) | 125 (≈ 39 µg/mL) | 125 (≈ 39 µg/mL) | 125 (≈ 39 µg/mL) | 62.5 (≈ 19.5 µg/mL) | 62.5 (≈ 19.5 µg/mL) | 0 | 87 | 0.7
COc1ccc(Cl)cc1C(=S)Nc1ccc(Br)cc1O | 32 (≈ 11.9 µg/mL) | 32 (≈ 11.9 µg/mL) | 62.5 (≈ 23.3 µg/mL) | 125 (≈ 46.6 µg/mL) | 16 (≈ 5.96 µg/mL) | 16 (≈ 5.96 µg/mL) | 32 (≈ 11.9 µg/mL) | 62.5 (≈ 23.3 µg/mL) | 32 (≈ 11.9 µg/mL) | 32 (≈ 11.9 µg/mL) | 7 | 7.6 | 0.24
COc1cc(Cl)ccc1C(=S)Nc1cc(Cl)ccc1O | 62.5 (≈ 20.5 µg/mL) | 62.5 (≈ 20.5 µg/mL) | 32 (≈ 10.5 µg/mL) | 32 (≈ 10.5 µg/mL) | 32 (≈ 10.5 µg/mL) | 16 (≈ 5.25 µg/mL) | 62.5 (≈ 20.5 µg/mL) | 125 (≈ 41 µg/mL) | 62.5 (≈ 20.5 µg/mL) | 125 (≈ 41 µg/mL) | 9 | 8.49 | 0.14
